Reference: publication PMC12466149 (eBioMedicine, 2025)
Entries after “also recorded” stand apart in the source; their conditions may differ.

What was measured:
[1] = system: MC65 Tet-Off cells (Aβ expressed); assay: Protection against Aβ toxicity in MC65 Tet-Off cells; format: cell-based, human; conditions: any concentration of rotenone; data not shown
Outline: (§1)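 MC65 human neuroblastoma cells in high-glucose DMEM with 10% FBS, 1 mM pyruvate and nonessential amino acids, 5% CO2, 37 °C. Tet-Off (Aβ expressed) cells got test compound at 2 nM–5 μM, optionally after 30 min pretreatment with 32 nM rotenone. Tet-On cells got vehicle or 32 nM rotenone. Viability at 3 days by MTT: 0.25 mg/ml, 4 h at 37 °C, solubilised in HCl/isopropanol, read at 570 nm. Tet-On vehicle set as 100%.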

SH-SY5Y APPSWE cells = assay: Mitochondrial stress test; format: cell-based, human; conditions: rotenone 256 nM
Outline: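 For SH-SY5Y cells stably expressing APPSWE, cells were held 1 h at 37 °C without CO2 in XF DMEM pH 7.4 (1 mM pyruvate, 2 mM glutamine, 10 mM glucose). OCR was recorded basally, then after oligomycin A and FCCP (each titrated over 0.5–3 μM) and 0.5 μM rotenone plus 0.5 μM antimycin A. Hoechst (5 μM final) was used for cell-count normalisation. SRC = maximal minus basal OCR.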

MC65 Tet-On cells [2] = assay: Cytotoxicity in MC65 Tet-On cells; format: cell-based, human; conditions: 32 nM rotenone
Outline: as §1

MC65 Tet-On cells [3] = assay: Real-time respirometry; format: cell-based, human
[4] = system: mitochondrial complex I (mtCI); assay: mtCI activity in isolated brain mitochondria; format: biochemical, mouse; conditions: 1 μM rotenone
Outline: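 Mouse brain mitochondria isolated by differential centrifugation (5900×g 4 min, then 12,000×g 10 min, 4 °C) in mannitol/sucrose/HEPES-Tris/EGTA medium, pH 7.4, with BSA and 0.02% digitonin. Complex I activity measured spectrophotometrically at 25 °C as oxidation of 0.15 mM NADH at 340 nm. Buffer: sucrose/Tris-HCl pH 7.5/KCl with 10 μM cytochrome c, 40 μg/ml alamethicin and 1 mM MgCl2.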

SMILES: C=C(C)[C@H]1Cc2c(ccc3c2O[C@@H]2COc4cc(OC)c(OC)cc4[C@@H]2C3=O)O1 [rotenone]
- Protection against Aβ toxicity [1]: did not protect
- Spare respiratory capacity (SRC) (SH-SY5Y APPSWE cells): did not improve SRC
- Cytotoxicity (MC65 Tet-On cells [2]): show no toxicity; also recorded: did not induce cell death
- Reduction of OCR (MC65 Tet-On cells [3]; 32 nM rotenone, within 30 min): 50%
- Effect on respiration (MC65 Tet-On cells [3]; kinetic injection): immediately blocked respiration
- mtCI inhibition (in words) [4]: complete inhibition; also recorded: completely inhibits
